APP 5'UTR act = activates APP 5'UTR luciferase reporter | SH-SY5Y APP 5'UTR luciferase reporter, luminescence; zero percent = DMSO vehicle wells | activation, % at 2 µM | 1% of 190,000 active | AID 1276;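 active = activation above a set limit, based on mean plus 3 SD of controls, cut at about 140% in these data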
STAT1 inh = inhibitors of IFN-gamma induced STAT1 signaling. NIH 3T3 STAT1-luciferase reporter, luminescence. inhibition, % at 5.5 µM. 0.35% of 200,000 active. AID 920;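 active = inhibition above a set limit, the mean inhibition across all tested compounds plus 3 SD, cut at about 34% in these data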
NF-kB neuron act = raises NF-kB expression in human neuronal cells | NF-kB reporter expression; active compounds read high | fold change at 12.5 µM | 1.6% of 190,000 active; in the data active = fold change above about 3.3
STAT1 activator = activators of IFN-gamma induced STAT1 signaling. NIH 3T3 STAT1-luciferase reporter, luminescence; 100% = IFN-gamma alone, no compound. activation (% of control), % at 5.5 µM. 2.6% of 200,000 active. AID 932;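 active = activation above the screen-wide mean activation plus 3 SD, cut at about 130% in these data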
STAT3 activator = increases IL-6 driven STAT3 reporter signal | U3A cells, IL-6 STAT3-luciferase reporter, luminescence; 100% = signal with IL-6 EC80 alone | activation (% of control), % at 5.6 µM | 0.91% of 190,000 active | AID 871;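 active = activation above the screen-wide mean of compound activation plus 3 SD, cut at about 130% in these data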
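Test system: STAT3-luciferase reporter U3A cells; Detection: reporter luminescence signal; Times: 1 h compound pre-exposure, 6 h IL-6 stimulation, 37 °C; Benchmarks: IL-6-only high control; Also added: IL-6 stimulus at 33 ng/mL final.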
Pf gametocyte = P. falciparum stage V gametocyte viability inhibition; inhibition, % at 10.9 µM; AID 743093; P. falciparum stage V gametocytes, ATP luminescence, 24 h; 0.065% of 150,000 active;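 active = inhibition above the mean plus 3 SD of compounds within the control limits, set per campaign, cut at about 38% in these data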
Numbers stand for hits; n = inactive; x = no result shown. In the library only some 3.9% were active in any assay of this set; here they are far more common.

SMILES | APP 5'UTR act | STAT1 inh | NF-kB neuron act | STAT1 activator | STAT3 activator | Pf gametocyte
O=C(NCCN1CCOCC1)c1cc([N+](=O)[O-])cc([N+](=O)[O-])c1 | x | x | x | x | x | n
Cc1ccc(NC(=S)N2CCN(c3ccccn3)CC2)cc1C | x | x | x | x | x | n
CN(C)C(=O)N1CCC(C(=O)N2CCCC(C(=O)c3cccc4ccccc34)C2)CC1 (stereo not given) | n | n | n | n | n | n
COc1ccc(OCCC(=O)Nc2nccs2)cc1 | n | n | n | n | n | n
COc1ccccc1N1CCN(Cc2ccc(O)c3ncccc23)CC1 | n | n | 7.2 | n | n | x
COc1cc(O)cc2occ(-c3ccc(O)cc3)c(=O)c12 | n | n | n | n | x | x
NC(=O)c1ccsc1NC(=O)c1cc(=O)c2ccccc2o1 | n | n | n | 138.4 | n | x
Cc1ccc(/C=C2\OC(=O)c3ccccc32)cc1 | n | n | 5.71 | 145.5 | 157.0 | n
CCOC(=O)C1CCN(S(=O)(=O)c2ccc(OC)c(Cl)c2)CC1 | n | n | n | n | n | n
CC(C)c1ccc(C2=C(O)c3ccccc3C(=O)C2=O)cc1 | n | n | n | n | n | n
CC(C)(C)NS(=O)(=O)c1ccc(CCC(=O)N2CCCC2)cc1 | n | n | n | n | n | n
COc1cc(C2C(C#N)=C(N)Oc3cc(N(C)C)ccc32)cc2c1OCO2 (stereo not given) | n | n | 4.8 | n | n | x
CCSc1nnc(NC(=O)c2ccc3ccccc3n2)s1 | n | n | n | 142 | n | x
CCN1C[C@@H]2[C@@H]3C(=O)N(C)C(=O)[C@@H]3[C@](CC)(C1=O)N2C(=O)c1ccccc1 | x | x | x | x | x | n
Cc1ccc([N+](=O)[O-])cc1-c1ccc(/C=C(\C#N)c2[nH]nc(N)c2C#N)o1 | n | n | n | 140.4 | n | n
Cc1cc(C2=NNC(=Nc3ccccc3)SC2)c(C)n1C | n | n | n | 142 | n | n
Cc1[nH]n(-c2ccc(Cl)cc2)c(=O)c1C(=O)c1ccccc1 | n | n | n | n | n | x
O=C(c1cc2ccccc2o1)c1cccs1 | x | n | n | 145 | n | n
CC1CN/C(=C\C(=O)c2ccccc2)C(=O)N1 (stereo not given) | n | n | n | 138.0 | n | x
N#CC1=C(N)OC2=C(CCc3ccccc32)C1c1ccccc1 (stereo not given) | n | n | 4.7 | n | n | n
CN=c1scc(C)n1/N=C/c1ccc(O)cc1 | n | n | 12 | n | n | n
CCOC(=O)c1ccc2c(c1)N(CC#N)C(=O)C(C)(C)O2 | n | n | n | n | n | n
CCOC(=O)C(C)On1c(-c2ccccc2)nc2ccc([N+](=O)[O-])cc21 (stereo not given) | n | n | n | 132.5 | n | x
Cc1nc2ccc(Br)cc2c(=O)n1Cc1cccs1 | x | x | x | x | x | n
COc1ccc(OCC(=O)Nc2ccccc2O)cc1 | n | n | 5.46 | n | n | x
SMILES | APP 5'UTR act | STAT1 inh | NF-kB neuron act | STAT1 activator | STAT3 activator | Pf gametocyte
COc1ccc(CCNC(=O)c2cc3cc(F)ccc3nc2C)cc1OC | x | x | x | x | x | n
N/C(=N\OC(=O)c1ccc(Cl)c(Cl)c1)c1cccnc1 | n | n | 3.97 | n | n | n
CCSc1nnc2c(n1)[nH]c1c(C)cccc12 | n | n | n | 139 | n | x
Cc1cccc(N(CC(=O)Nc2ccc(F)cc2)S(C)(=O)=O)c1 | n | n | n | n | n | n
N#Cc1c(NC(=O)/C=C/c2ccco2)sc2c1CCCC2 | n | n | n | 174 | 154 | n
COc1ccc2oc(C(=O)C3CC3)c(N)c2c1 | n | n | n | 140.0 | n | n
CCCc1ccc(-c2ccc(C(=O)O)cc2)nc1 | n | n | n | 131 | n | x
CCSCCOC(=O)C1=C(C)NC2=C(C(=O)CCC2)C1c1coc2ccccc2c1=O (stereo not given) | n | n | n | n | 144 | n
FC(F)(F)c1cccc(-c2ccn3ncnc3n2)c1 | n | n | n | n | n | x
COc1ccc(/C=C/C2=Nc3ccccc3NC(C)(C)C2)cc1OC | x | x | x | x | x | n
O=C(Nc1ccc(-c2nc3ccccc3s2)c(OC(=O)c2ccccc2)c1)c1ccccc1 | 208 | n | n | n | n | n
Cn1cnnc1SCC(=O)Nc1nc(-c2ccccc2)cs1 | n | n | n | n | n | n
COc1cc(OC)cc(C(=O)NC2=NCCS2)c1 | n | n | n | n | n | x
CCNC(=S)Nc1ccc2c(c1)oc1ccccc12 | x | x | x | x | x | n
CC(C)c1ccc(CNc2ccc([N+](=O)[O-])cn2)cc1 | n | n | n | 137.6 | n | n
Cc1ccc(C=Nc2ccccc2C(N)=O)o1 | n | n | n | 135 | n | n
COc1ccc(-c2coc3cc(OC)cc(O)c3c2=O)cc1 | 154.9 | n | 5.52 | 143.0 | n | n
CNc1nc(-c2ccc([N+](=O)[O-])cc2)cs1 | n | n | n | 136.6 | n | n
NS(=O)(=O)c1ccc(NC(=O)COC(=O)COc2ccc(Br)cc2)cc1 | x | x | x | x | x | n
COc1ccccc1-c1cc(-c2cc(Cl)ccc2O)n[nH]1 | n | n | n | n | n | n
CCn1c2ccccc2c2cc(CN3CCN(S(=O)(=O)Cc4ccccc4)CC3)ccc21 | n | n | n | n | n | x
COc1cccc(C(=O)N=c2sc3cc(S(C)(=O)=O)ccc3n2C)c1 | n | n | n | 132 | n | n
Cc1onc(-c2c(Cl)cccc2Cl)c1C(=O)c1c[nH]c(C(=O)NCC2CCCO2)c1 (stereo not given) | n | n | n | n | n | x
CCOc1ccc(NC(=O)Nc2ccc(Br)cn2)cc1 | n | n | n | 145.1 | n | n
CC1CCC/C(=N\NC(=O)Nc2ccccc2)C1 (stereo not given) | n | n | n | n | n | n
SMILES | APP 5'UTR act | STAT1 inh | NF-kB neuron act | STAT1 activator | STAT3 activator | Pf gametocyte
Oc1ccc(Cl)cc1C1=NNC(c2ccc(Cl)cc2)C1 (stereo not given) | n | n | n | 129.7 | n | n
C=CCOC(=O)/C(=C\c1ccccc1)NC(=O)c1ccc(C)cc1 | n | n | n | 132 | n | n
CCCc1ccc(OCc2ccc(C(=O)OC)o2)c(OC)c1 | n | n | n | 132 | n | x
c1ccc(CN=C2NN=C(c3ccccc3)CS2)cc1 | n | n | n | 138 | n | n
O=C(COC(=O)c1cc(-c2cccc(Br)c2)nc2ccccc12)NCC1CCCO1 (stereo not given) | n | n | n | n | n | x
Cc1ccc(-c2noc(CSc3nc(N)cc(N)n3)n2)cc1 | n | n | 3.44 | n | n | n
Cc1nc2ccc(NS(=O)(=O)c3ccc(F)c(C)c3)cc2[nH]1 | x | x | x | x | x | n
CN1CCN(C(=O)c2ccc(-c3cccs3)s2)CC1 | x | x | x | x | x | n
CCOc1ccccc1NC(=S)N1CCN(c2nc(-c3cccc(OC)c3)cs2)CC1 | n | n | n | n | n | n
Cc1ccc2nc(-c3ccc(SCC(=O)Nc4nc(C)cs4)nc3)[nH]c2c1 | 149 | n | n | 146 | n | n
O=C(NC1CCCCC1)C1CCCN(S(=O)(=O)c2cccc3cccnc23)C1 (stereo not given) | x | x | x | x | x | n
COc1ccc(OCC(=O)Nc2nccs2)cc1 | n | n | 3.91 | n | n | n
O=C1C=C(c2ccoc2)N2CCC[C@H]2C1 | x | x | x | x | x | n
COc1ccc2o/c(=N/NC(=O)c3cccs3)c(C(N)=O)cc2c1 | n | n | n | 138 | n | n

Source: PubChem BioAssay
